Screening data (PubChem BioAssay)
Most compounds without a hit are left out; they make up all but 3.8% or so of the library.
V-ATPase pH: regulators of yeast V-ATPase proton pumping, primary screen, pHLuorin cytosolic pH fluorescence | S. cerevisiae | response, % at 10 µM | actives 0.37% (n = 350,000) | AID 504577, 2011; in the data active means response mostly above about 7.3%, no sharp cut-off; inactive means mostly below about 5.4%; further: actives read high
Exocytosis inh: LAMP-1 surface exposure blockers, TALL-104 cells – cell-based, flow cytometry, MLPCN library, primary screen | TALL-104 LAMP-1 surface exposure; cells stimulated with thapsigargin and PMA | inhibition, % at 10 µM | actives 0.66% (n = 360,000);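 active means inhibition above about 55%, limit read from the data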
rCAG binder: binders of r(CAG) RNA repeats, primary screen, biochemical, fluorescence; r(CAG) RNA repeat, TO-PRO-1 dye displacement fluorescence; inhibition, % at 3 µM; actives 1.3% (n = 370,000);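 active means inhibition above the plate cutoff, the mean of all test compounds on that plate plus 3 SD, cut at about 35% in these data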;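 further: 0% = DMSO alone and 100% = 100 µM mitoxantrone as full dye displacement; higher means more dye released from RNA so lower well fluorescence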
MPTP block: mitochondrial permeability transition pore inhibitors, primary screen, biochemical, isolated mouse mitochondria, absorbance | inhibition, % at 10 µM | Ca2+ swelling absorbance, 30 min | actives 1.4% (n = 360,000);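 active means inhibition of 50% or more, scaled per plate between neutral and stimulator controls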;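 further: 0% = DMSO wells given calcium and 100% = 1 mM EGTA wells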
Beta2AR agonist: beta2AR agonists driving receptor internalization, primary screen, cell-based, FAP fluorogen, flow cytometry; Beta-2 adrenergic receptor (Homo sapiens), P07550; Am2.2-beta2AR cells; response, % (concentration not given with the values); actives 0.43% (n = 340,000);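 active means response above a set limit, near 3 SD of response in nonfluorescent compounds, cut at about 42% in these data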
Target sequence (P07550 whole entry, looked up): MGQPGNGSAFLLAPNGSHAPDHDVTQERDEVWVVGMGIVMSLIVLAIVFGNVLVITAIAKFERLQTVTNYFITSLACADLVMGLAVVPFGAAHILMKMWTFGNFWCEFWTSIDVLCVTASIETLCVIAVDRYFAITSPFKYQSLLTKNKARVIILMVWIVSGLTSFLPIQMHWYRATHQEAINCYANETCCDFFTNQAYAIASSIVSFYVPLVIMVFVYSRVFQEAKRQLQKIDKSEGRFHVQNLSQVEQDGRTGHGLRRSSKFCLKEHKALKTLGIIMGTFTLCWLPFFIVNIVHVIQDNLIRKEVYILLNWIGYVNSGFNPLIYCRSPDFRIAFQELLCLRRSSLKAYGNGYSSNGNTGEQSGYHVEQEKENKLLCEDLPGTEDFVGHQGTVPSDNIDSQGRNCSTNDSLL
T cell modulator: modulators of CD8 T cell-vesicle binding, primary screen, mouse 2C CD8+ T cells, flow cytometry; response (vesicle binding), % at 7 µM; 2C CD8+ T cell-vesicle binding; hits give low values; actives 0.068% (n = 330,000);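 active means response, share of CD8 T cells binding vesicles, and their 90th percentile fluorescence all below set limits, cut at about 80% in these data, passing the limit was not always enough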;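 further: values below 100% mean blocked vesicle binding to the CD8+ T cells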
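System: murine 2C transgenic CD8+ T lymphocytes; also added: QL9-loaded Drosophila micro-vesicles; times: binding 1.5 h at 37 °C; measured by: flow cytometry, PE anti-B7-1 (FL2) versus Alexa647 anti-CD8 (FL8), PFA-fixed; control set: Peptide-free naked vesicles (low) and QL9 vesicles with 0.7% DMSO vehicle (high)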
Exocytosis CP01: inhibitors of lytic granule exocytosis, confirmation, TALL-104 cells, flow cytometry, Cherry Pick01 | shares compounds with Exocytosis inh | AID 651954, 2012 | actives 11% (n = 1,500) | inhibition, % at 10 µM | LAMP-1 externalization; stimulated with PMA plus thapsigargin; in the data active means inhibition above about 60%;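 further: 0% = stimulated vehicle wells and 100% = unstimulated wells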
Starred values were filed as active, the others as inactive; i = inactive; / = not tested or not shown.

SMILES	V-ATPase pH	Exocytosis inh	rCAG binder	MPTP block	Beta2AR agonist	T cell modulator	Exocytosis CP01
CC(C)(C)C1CCC(=O)N(CCOc2ccccc2)CC1 (configuration not stated)	-3	67*	-1	-1	-5	438	-13
CS(=O)(=O)N(Cc1ccccc1)c1ccc(C(=O)Nc2ccccc2Sc2ccccc2)cc1	-2	-2	-1	1	-7	119	/
COc1ccc(Cc2nnc(NC(=O)Nc3ccc(C)cc3)s2)cc1OC	1	65*	17	2	2	i	-14
COc1cccc(N(C)C(=O)[C@@H](C2CC2)[C@@H](O)c2ccc(Cl)cc2)c1	/	/	-4	/	/	/	/
C[C@@H]1Cc2cc(O)cc(O)c2C(=O)O1	/	/	3	/	/	/	/
Cc1ccc(C2C3=C(CC(C)(C)CC3=O)NC3=C2C(=O)c2ccccc23)cc1 (configuration not stated)	-1	7	4	39	-9	317	/
COc1cc(Sc2ccc(C)cc2)c(OC)cc1N	-1	94*	3	3	4	929	-12
CCC(=O)NC(=S)Nc1ccc(-c2nc3ccc(C)cc3s2)cc1	-1	6	-1	2	-11	211	/
Cc1ccc(-n2nc3c(N4CCC(C(=O)NCc5cccc(F)c5)CC4)nnc(C)c3c2C)cc1	0	59*	/	-2	14	93	9
CC(=O)Nc1cccc(-n2c(=O)n(Cc3ccccc3)c(=O)c3[nH]cnc32)c1	-2	56*	1	0	18	466	-4
Cc1ccc(-n2sc3ccccc3c2=O)cc1	0	74*	0	0	2	413	33
c1ccc(CN2CCCC3(CCCN(Cc4nc(COc5ccccc5)no4)C3)C2)cc1 (configuration not stated)	-1	60*	-9	4	3	213	-4
CNc1nc(NCCOc2ccccc2Cl)c2sccc2n1	/	-5	0	1	/	/	/
COc1ccc(S(=O)(=O)N2CCN(C(=O)CCSc3ccccc3)CC2)cc1	0	102*	1	1	-3	590	-4
O=C(COC(=O)[C@H](Cc1c[nH]c2ccccc12)NC(=O)c1ccc(Cl)cc1)Nc1ccc2c(c1)OCO2	-3	69*	14	7	1	376	78*
COc1ccccc1N(CC(=O)NCc1ccccc1C)S(=O)(=O)c1ccc(C)cc1	-3	63*	-10	1	-1	193	-13
COC(=O)c1cc2c(c3c4cc(OC)ccc4n(S(=O)(=O)c4ccc(F)cc4)c13)C(=O)N(C)C2	/	/	14	/	/	/	/
C[C@H](CO)N1C[C@H](C)[C@@H](CN(C)C(=O)NC2CCCCC2)Oc2ccc(NS(C)(=O)=O)cc2C1=O	0	73*	0	-1	1	384	0
CC(C)C[C@H]1COc2cc(Br)ccc2S(=O)(=O)N1Cc1cn(Cc2ccc(C(F)(F)F)cc2)nn1	/	/	2	/	/	/	/
CC(C)NC(=O)N(C)C[C@H]1Oc2c(NC(=O)Nc3ccc(C(F)(F)F)cc3)cccc2C(=O)N([C@H](C)CO)C[C@@H]1C	-2	60*	-3	0	-2	120	-4
CCn1c2ccc(C)cc2c2nnc(SCCN3CCCCC3)nc21	-1	97*	5	0	-6	224	-3
Cc1ccc(-c2nnc(SCC(=O)Nc3ccc(OCc4ccccc4)cc3)n2-c2ccc(Cl)cc2)cc1	/	/	6	/	/	/	/
C=CCNc1cccc2c1S(=O)(=O)N[C@H](CC(C)C)CO2	/	/	1	/	/	/	/
COc1ccccc1-c1cc(C(F)(F)F)nc(S(=O)(=O)CCCC(=O)NCc2ccc(F)cc2)n1	-2	75*	-2	-1	37	625	5
COc1ccc(C(=O)CCC(=O)Nc2cccc(Cl)c2)cc1	0	-2	4	0	10	302	/
SMILES	V-ATPase pH	Exocytosis inh	rCAG binder	MPTP block	Beta2AR agonist	T cell modulator	Exocytosis CP01
COc1cccc(OC)c1OCCN1CCN(C(c2ccccc2)c2ccccc2)CC1	4	62*	-9	0	4	158	-10
O=C(Nc1ccc(Cl)cc1)c1cc(S(=O)(=O)Nc2ccccn2)ccc1Cl	0	-19	15	1	8	389	/
COC(=O)[C@]12C[C@H](CC(=O)N3CCCCC3)C(=O)N(CCc3ccc(OC)c(OC)c3)C1=C[C@H](COCc1ccccc1)O[C@@H]2C	/	/	2	/	/	/	/
O=S(=O)(c1ccc(NC(=S)N/N=C/c2ccc(O)c(O)c2)cc1)N1CCOCC1	-3	-1	19	4	1	175	/
CCOC(=O)c1c(NC(C)=O)sc2c(O)cccc12	4	-2	12	8	-3	225	/
Cc1ccccc1CN1CCc2cc([N+](=O)[O-])ccc21	0	115*	8	0	10	669	-1
O=CNc1cc(-c2ccsc2)cn2c(-c3ccccc3)cnc12	/	71*	9	1	/	/	82*
CC(=O)c1c(C)n(-c2cccc(Cl)c2)c2ccc(O)cc12	-1	81*	0	0	3	248	-2
CCS(=O)(=O)c1ncc(Cl)c(C(=O)Nc2ccc(S(=O)(=O)N(C)c3ccccc3)cc2)n1	-5	56*	11	-4	-294	125	58
O=C(CN1C(=O)/C(=C\c2cccc(Br)c2)Oc2ccccc21)NCCCN1CCOCC1	-8	64*	2	-1	27	501	96*
CCSC1=NC(C)(C)C=C(/C=C/c2ccc(Cl)cc2Cl)N1	-5	37	5	-2	6	251	/
CCCOc1nccc2c1n(C)c(=O)n2C	/	/	-1	/	/	/	/
N#Cc1ccc(S(=O)(=O)N2CCCc3nc(-c4ccccc4)ccc32)cc1	/	/	3	/	/	/	/
Oc1c(I)cc(I)c2cccnc12	2	74*	17	7	14	712	-14
COc1cc(/C=C(\C#N)c2nc3ccccc3o2)ccc1O	-6	8	1	14	-566	398	/
COc1ccc(CNC(=O)COC(=O)[C@H](Cc2c[nH]c3ccccc23)NC(=O)c2cccs2)cc1	0	58*	0	1	5	228	33
Cc1sc2nc(SCC(=O)OC(C)C)n(C)c(=O)c2c1C	4	-2	-1	8	0	/	/
